# Screen size: about 2,500 compounds; about 1,200 (48%) were called active. So high a share suggests a set chosen from earlier hits. The list shows a part of the results. Values without a mark were called inactive.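 The calls were made as follows: active = mean activation above the low control average plus 3 SD, as set in the primary screen (cut at about 12% in these data); inactive = the rest.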
# Molecular target: Troponin I, cardiac muscle (Homo sapiens) + Troponin T, cardiac muscle (Homo sapiens) + Troponin C, slow skeletal and cardiac muscles (Homo sapiens) (UniProt P19429+P45379+P63316)
# Test: cardiac RTF calcium sensitivity activators, confirmation, biochemical, IANBD-TnC fluorescence, triplicate (AID 504383);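 also: 0% = DMSO at 0.472 mM calcium and 100% = DMSO at 2.9 mM calcium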
# Conditions: IANBD-labeled cardiac RTF, Ca2+ sensitivity fluorescence; at 7.2 µM; stronger effect = higher value; scaled from EC20 to saturating calcium; tested at EC20 calcium, 0.472 mM
# In short: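 Assay system: labelled regulated thin filaments / Timing: 15 min at 25 °C / Detection: fluorescence intensity of labelled filaments / Measure: fluorescence gain scaled between EC20 and EC100 calcium controls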
row,SMILES,activation
1,O=C(CN1CCc2ccccc2C1)Nc1cc(S(=O)(=O)N2CCOCC2)ccc1N1CCOCC1,8.9%
2,O=S(=O)(Nc1nc2ccccc2nc1NCCO)c1cccc(Cl)c1,233% (active)
3,Cc1[nH]c(C)c(S(=O)(=O)N2c3ccccc3CC2C)c1C(=O)N1CCCCC1 (centres undefined),137% (active)
4,Cc1nc(-c2ccc(C#N)cc2)cs1,8.7%
5,COc1ccccc1N1C(=O)c2cccc3c(N(C)CCO)ccc(c23)C1=O,7.87%
6,COc1ccc(-c2ccc(C3C(C#N)=C(N)Oc4n[nH]c(C)c43)o2)cc1 (centres undefined),53.6% (active)
7,N#CC1CC(c2ccc([N+](=O)[O-])cc2)=NN1c1ccc([N+](=O)[O-])cc1 (centres undefined),6.69%
8,CN(C)C=NC(=O)c1cc(C(=O)c2ccccc2Cl)c[nH]1,11%
9,CCOCCc1nnc(NC(=O)COC)s1,3.67%
10,O=C(Nc1ccc(Cl)c(Cl)c1)Nc1ccc([N+](=O)[O-])cn1,28.5% (active)
11,CN1CCN(c2nc3c(c(=O)n(C)c(=O)n3C)n2Cc2ccccc2F)CC1,5.62%
12,O=C(c1ccccc1)N1C(=O)C(c2ccccc2)Oc2ccccc21 (centres undefined),1.2%
13,CCOC(=O)c1cnc(SC)nc1Oc1cccc(NS(=O)(=O)c2ccc(Cl)cc2)c1,14.8% (active)
14,COc1ccc(C(=O)O)cc1S(=O)(=O)NCCc1ccccn1,5.17%
15,CCOC(=O)c1ccc[n+](CC(=O)Nc2cc(C(F)(F)F)ccc2Cl)c1,13% (active)
16,CCOC(=O)CN1C(=O)S/C(=C/C=C/c2ccc(N(C)C)cc2)C1=O,3.71%
17,CCN(CC)S(=O)(=O)c1ccc2[nH]cc(C(=O)NCCN3CCCCCC3)c(=O)c2c1,34.4% (active)
18,CCOC(=O)[C@H]1[C@H]2COc3ccccc3[C@@H]2N2C(=O)CN(Cc3ccc(C)cc3)C(=O)[C@@]12C,8.95%
19,COc1ccc(NC(=O)C2CC2)cc1OC1CCCC1,-0.05%
20,COc1ccc(-n2nc3c(N4CCC(C(=O)NCc5ccco5)CC4)nnc(C)c3c2C)cc1,4.51%
21,CC(C)OC(=O)CN1C(=O)S/C(=C/c2ccc(N3CCCCC3)o2)C1=O,13% (active)
22,COc1ncnc2c1NC1=C(S2)C(=NCCC(=O)O)CC(C)(C)C1,70.3% (active)
23,COC1C/C(=N\O)C2OC(c3ccccc3)OCC2O1 (centres undefined),6.29%
24,COc1ccc(C(=O)OC/C(O)=C(\C#N)c2nc3ccccc3[nH]2)cc1S(=O)(=O)N1CCOCC1,-0.63%

row,SMILES,activation
1,CSc1ccc(C2C(C(=O)c3ccco3)=C(O)C(=O)N2c2nnc(SC)s2)cc1 (centres undefined),29.2% (active)
2,CC(NC(=O)COc1ccc(N(C)S(=O)(=O)c2ccccc2)cc1)c1ccccc1 (centres undefined),8.81%
3,CC1CN/C(=C\C(=O)c2ccc(Br)cc2)C(=O)N1 (centres undefined),2.08%
4,O=C(NC(=S)Nc1ccc2oc(=O)ccc2c1)c1ccco1,90.7% (active)
5,Cc1nc2ccccc2n2c(O)c(CC(=O)O)cc12,15.2% (active)
6,O=S(=O)(O)c1nc2ccccc2n1Cc1ccccc1,51.8% (active)
7,O=C(Nc1ccccc1)C1=C[C@H](c2ccc3c(c2)OCO3)C[C@H](OCCCCO)O1,13% (active)
8,COc1[nH]c(/N=C/c2ccccc2)c(C#N)c1C#N,7.9%
9,CC[C@@]1(O)C(=O)OCc2c1cc1n(c2=O)Cc2cc3c(CN(C)C)c(O)ccc3nc2-1,22.4% (active)
10,O=C(N/N=C/c1c(O)ccc2ccccc12)c1cccc(C(F)(F)F)c1,164% (active)
11,COc1ccccc1NCC(=O)NC(=O)NC1CCCCC1,13.1% (active)
12,CCOC(=O)c1[nH]cnc1C(=O)Nc1ccccn1,12.4% (active)
13,N#C/C(=C/c1ccc(N2CCOCC2)o1)C(=O)Nc1ccccc1,2.26%
14,CNc1ccc2c3c(cccc13)C(=O)N(C)C2=O,44.4% (active)
15,O=C(N1CCOCC1)N1CCC(n2nnc3ccccc32)CC1,5.64%
16,COc1ccccc1C(=O)Nc1nnn(C)n1,10%
17,CC(=O)c1cc(NC(=O)c2ccc(Cl)cc2)c(=O)oc1/C=C/N(C)C,5.44%
18,C[C@H](O)C(=O)C1=Nc2c(nc(N)[nH]c2=O)NC1,-0.23%
19,CC1CC1c1ccc(/C=C(\C#N)C(=O)Nc2ccc(Cl)cc2Cl)o1 (centres undefined),19.9% (active)
20,COc1ccccc1NS(=O)(=O)c1cc(NC(=O)c2cc3ccccc3oc2=O)ccc1C,72.6% (active)
21,O=C1CCC(=O)N1CC(O)COc1ccccc1 (centres undefined),255% (active)
22,COC(=O)c1ccc(CS(=O)(=O)c2ccc(F)cc2)o1,1.48%
23,CCN(CC)c1ccc(/C=C(\C#N)C(=O)NCc2ccccc2)cc1,60.6% (active)
24,CCSc1cc(N2CCCC2)nc(-c2ccc(Cl)cc2)n1,6.74%

row,SMILES,activation
1,Cc1ccc(N2C(=O)C3C(C(=O)c4ccccc4)=NN(c4ccccc4)C3C2=O)cc1 (centres undefined),29.5% (active)
2,CCN(CC)c1ccc(/C=N/OCC(=O)Nc2cccc(C)c2)cc1,19.6% (active)
3,Cc1c2c(n3c(nc4ccccc43)c1C#N)N(CCN1CCOCC1)CC2,10%
4,CCOC(=O)c1cc(-c2ccc(F)cc2)n(CCC(=O)NC2CCN(Cc3ccccc3)CC2)c1C,10.5%
5,CC(=O)Nc1ccc(SCC(=O)NNC(=O)CN(C)S(=O)(=O)c2ccc(C)cc2)cc1,98% (active)
6,COC(=O)C1=C(CSc2nc3c(cc2C#N)CN(C)CC3)OC(N)=C(C#N)C1c1ccccc1F (centres undefined),10.6%
7,CCC(C)(C)n1nnnc1C(c1ccc(C)cc1)N1CCN(C(=O)c2ccco2)CC1 (centres undefined),4.34%
8,Cc1ccc(Cn2cc(CCC(=O)O)c3ccccc32)cc1,16.7% (active)
9,O=C(Cc1c(F)cccc1Cl)Nc1nccs1,1.97%
10,COCCN1C(=O)/C(=C/c2ccc(N3CCCC3)cc2C)SC1=S,0.91%
11,Nc1c(C(=O)C2CC2)sc2nc(-c3ccccc3)cc(C(F)(F)F)c12,30.1% (active)
12,CCOC(=O)Cc1csc(NC(=O)c2sc3nc4cc(C)ccc4cc3c2N)n1,71.2% (active)
13,Cc1cccc(NC(=O)Cn2cnc3ccc(S(=O)(=O)N4CCC(C)CC4)cc3c2=O)n1,8.56%
14,COCC(=O)NC1CCN(S(=O)(=O)c2cccc(C(C)=O)c2)CC1,14.3% (active)
15,O=C(COC(=O)C1(c2ccc(F)cc2)CCCC1)N1CCN(C(=O)c2ccco2)CC1,3.96%
16,CN1CCC/C1=C1/C(=O)N(c2ccccc2)N=C1NC(=O)Nc1cccc(Cl)c1,-1.33%
17,CCN(CC)CCCNC(=O)CCn1nc(-c2ccc(Cl)cc2)ccc1=O,7.9%
18,Cn1cc(/C=C/c2cc[n+](C)cc2)c2cc(F)ccc21,6.92%
19,O=C(CO/N=C/c1ccccc1OC(F)F)NCc1cccs1,70.3% (active)
20,C/C(=N/NC(=O)Nc1ccccc1)c1ccc(C)cc1,9.45%
21,COc1cccc(CNC(=O)CCS(=O)(=O)c2cc3c(cc2C)NC(=O)CO3)c1,7.4%
22,O=C(COC(=O)/C=C/c1ccc(Cl)cc1)NCCN1C(=O)CSC1=O,4.03%
23,CN(Cc1ccccc1)C(=O)N1CCOCC1,12.1% (active)
24,Cc1ccc(CNC(=O)CCn2cc(-c3ccc(C)cc3)nc2-c2ccncc2)cc1,57.1% (active)

row,SMILES,activation
1,CCOC(=O)c1sc(-c2ccc(F)cc2)cc1NC(=O)Nc1ccccc1OC,37.5% (active)
2,CC1CCN(c2ccc3c(c2)S(=O)(=O)c2ccccc2C3=O)CC1,9.57%
3,CN(C)S(=O)(=O)c1ccc(C(=O)Oc2cc(=O)[nH]c3ccccc23)cc1,10.2%
4,CCOC(=O)CSc1nc2c(c(=O)n(C)c(=O)n2C)n1Cc1ccccc1F,1280% (active)
5,C=CCn1c(O)c(CN2CCN(Cc3ccccc3)CC2)c(C)c(C#N)c1=O,3.99%
6,CC1CCN(c2ccc(NC(=O)c3cccnc3)cc2)CC1,19.8% (active)
7,CC(=O)Nc1ccc(S(=O)(=O)Nc2nc3ccccc3nc2Nc2ccc(N)cc2)cc1,5.97%
8,COc1ccc(CCNC(=O)C2CC(c3c(Cl)cccc3Cl)=NO2)cc1 (centres undefined),7.74%
9,CC/C(=C/c1sc2ccccc2[n+]1CC)SC,2.73%
10,COc1ccc(NC(C)=O)cc1NC(=O)C1CCCN1C(=O)c1cccs1 (centres undefined),6.06%
11,CCn1c(O)c(/C=N/N=C/c2ccccc2)c2ccc(C3=NNC(=O)CC3)cc21,10.2%
12,Cc1cccc(NC(=O)c2ccc(C(=O)c3ccccc3)cc2)n1,9.46%
13,COc1cc2c3nnc(-c4ccc(F)cc4)c-3cn(Cc3ccc(C)cc3)c2cc1OC,3.15%
14,COc1cc(/C=C(\C#N)c2nc3ccccc3[nH]2)ccc1O,6.21%
15,CCOC(=O)c1c(-c2ccccc2)csc1NC(=O)/C(C#N)=C/c1ccc(O)c(OC)c1,23.8% (active)
16,O=C(O)C1CCC(CNCc2ccccc2Cl)CC1 (centres undefined),10.5%
17,CC(C)CCNC(=O)c1ccc2c(SCC(=O)O)c3c(nc2c1)CCC3,35.4% (active)
18,CCOC(=O)C(CCCCCCC(NC(C)=O)(C(=O)OCC)C(=O)OCC)(NC(C)=O)C(=O)OCC,9.57%
19,COc1ccc(CN2CCC(C(=O)N3CCN(c4ccccc4F)CC3)CC2)cc1OC,8.86%
20,O=C(Cc1ccc(NC(=O)C2CCCN(C(=O)C3CCCCC3)C2)cc1)Nc1cccc(C(=O)N2CCCC2)c1 (centres undefined),13.2% (active)
21,C=CCN1C(=O)C(Cc2cccc(Cl)c2)S/C1=N/N=C/c1ccco1 (centres undefined),6.48%
22,Cc1cccc2cc3c(N)c(C(=O)N4CCc5ccccc54)sc3nc12,7.08%
